Drawing on ChEMBL document CHEMBL1149257, “Tetrasubstituted imidazole inhibitors of cytokine release: probing substituents in the N-1 position” (J Med Chem, 2004), this text covers IC50 and inhibition for 35 compounds.

Data set [1] deals with Blood. In words: Inhibition of LPS-induced TNFalpha production in human whole blood. Type of data set: functional, tissue-based. The method, boiled down:
(§1)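 Fresh blood from healthy human donors, preincubated 15 min at 37 °C, 5% CO2, with serially diluted compound in Cremophor EL/ethanol (1:1); 1% Cremophor EL/ethanol as control. Stimulated with LPS 1 μg/mL for 4 h at 37 °C, stopped on ice and centrifuged. TNFα and IL-1β in the supernatant measured by ELISA. IC50 from percent reduction versus control; mean of two independent experiments unless stated.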

Data set [2] relates to Blood. Briefly: Inhibition of LPS-induced IL1 beta production in human whole blood. Type of data set: functional, tissue-based. The method, boiled down: as §1
The target in data set [3] is Mitogen-activated protein kinase 14 (Homo sapiens, UniProt Q16539). In words: Inhibition of mitogen-activated protein kinase p38 alpha.
A further data set addresses CYP2C9 (Homo sapiens, UniProt P11712). Briefly: Inhibition of human liver CYP2C9 at 10 uM. Type of data set: ADME. Summed up:
(§2)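 Each isoform tested with the compound at a single concentration of 10 μM in phosphate buffer (pH 7.4) containing 0.1% DMSO; read out as percent inhibition of enzyme activity. Other conditions follow a previously reported protocol.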

Another data set has as its target T1, CYP1A2 (Homo sapiens, UniProt P05177).
T1 sequence (P05177 whole entry): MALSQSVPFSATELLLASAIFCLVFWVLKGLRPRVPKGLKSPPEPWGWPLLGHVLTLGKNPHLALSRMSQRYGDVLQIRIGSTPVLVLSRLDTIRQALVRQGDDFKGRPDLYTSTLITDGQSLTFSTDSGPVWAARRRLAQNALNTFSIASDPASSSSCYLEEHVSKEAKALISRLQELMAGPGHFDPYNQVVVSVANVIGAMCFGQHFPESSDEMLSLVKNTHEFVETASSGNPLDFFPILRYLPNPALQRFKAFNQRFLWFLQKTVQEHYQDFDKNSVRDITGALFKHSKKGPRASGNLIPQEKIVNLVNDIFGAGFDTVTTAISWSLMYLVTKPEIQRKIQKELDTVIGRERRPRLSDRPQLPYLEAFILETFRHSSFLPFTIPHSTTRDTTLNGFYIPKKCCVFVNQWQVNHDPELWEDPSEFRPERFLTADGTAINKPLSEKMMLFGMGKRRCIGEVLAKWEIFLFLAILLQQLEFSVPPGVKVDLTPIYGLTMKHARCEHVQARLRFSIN
Briefly: Inhibition of human liver CYP1A2 at 10 uM. Type of data set: ADME. Summed up: as §2

The next data set deals with CYP2C19 (Homo sapiens, UniProt P33261). Briefly: Inhibition of human liver CYP2C19 at 10 uM. Type of data set: ADME. The method, boiled down:
as §2

The target in a further data set is CYP3A4 (Homo sapiens, UniProt P08684). Briefly: Inhibition of human liver CYP3A4 at 10 uM. Type of data set: ADME. Summed up:
as §2

A further data set deals with CYP2D6 (Homo sapiens, UniProt P10635). Briefly: Inhibition of human liver CYP2D6 at 10 uM. Type of data set: ADME. Summed up: as §2
Sequence of CYP2D6 (P10635 whole entry): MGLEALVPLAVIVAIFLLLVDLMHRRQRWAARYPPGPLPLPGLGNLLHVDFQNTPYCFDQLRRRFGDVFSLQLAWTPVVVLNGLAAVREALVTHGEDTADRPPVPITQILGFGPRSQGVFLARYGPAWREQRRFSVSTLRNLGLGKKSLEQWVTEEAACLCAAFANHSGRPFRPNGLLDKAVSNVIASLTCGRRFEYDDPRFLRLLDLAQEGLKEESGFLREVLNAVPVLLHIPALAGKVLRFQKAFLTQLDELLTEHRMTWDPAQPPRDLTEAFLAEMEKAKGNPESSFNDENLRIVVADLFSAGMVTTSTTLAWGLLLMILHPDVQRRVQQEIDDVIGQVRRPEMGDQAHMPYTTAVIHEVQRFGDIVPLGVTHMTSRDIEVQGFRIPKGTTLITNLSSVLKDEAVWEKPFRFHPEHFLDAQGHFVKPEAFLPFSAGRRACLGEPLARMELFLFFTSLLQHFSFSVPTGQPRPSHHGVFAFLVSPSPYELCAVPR

Sequence of CYP3A4 (P08684 whole entry): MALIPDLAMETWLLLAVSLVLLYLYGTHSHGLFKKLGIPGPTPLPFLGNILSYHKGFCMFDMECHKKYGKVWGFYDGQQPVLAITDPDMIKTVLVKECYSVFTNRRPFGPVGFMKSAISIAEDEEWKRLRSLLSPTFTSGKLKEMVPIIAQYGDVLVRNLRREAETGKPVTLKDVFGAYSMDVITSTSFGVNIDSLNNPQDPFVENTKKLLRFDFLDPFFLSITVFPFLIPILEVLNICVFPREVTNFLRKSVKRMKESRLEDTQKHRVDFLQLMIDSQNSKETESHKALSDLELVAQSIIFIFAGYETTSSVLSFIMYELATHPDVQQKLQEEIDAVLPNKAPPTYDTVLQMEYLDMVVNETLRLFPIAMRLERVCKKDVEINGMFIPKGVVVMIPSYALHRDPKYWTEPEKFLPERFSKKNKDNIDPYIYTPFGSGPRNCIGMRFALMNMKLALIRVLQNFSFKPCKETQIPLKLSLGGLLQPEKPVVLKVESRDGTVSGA
Sequence of CYP2C19 (P33261 whole entry): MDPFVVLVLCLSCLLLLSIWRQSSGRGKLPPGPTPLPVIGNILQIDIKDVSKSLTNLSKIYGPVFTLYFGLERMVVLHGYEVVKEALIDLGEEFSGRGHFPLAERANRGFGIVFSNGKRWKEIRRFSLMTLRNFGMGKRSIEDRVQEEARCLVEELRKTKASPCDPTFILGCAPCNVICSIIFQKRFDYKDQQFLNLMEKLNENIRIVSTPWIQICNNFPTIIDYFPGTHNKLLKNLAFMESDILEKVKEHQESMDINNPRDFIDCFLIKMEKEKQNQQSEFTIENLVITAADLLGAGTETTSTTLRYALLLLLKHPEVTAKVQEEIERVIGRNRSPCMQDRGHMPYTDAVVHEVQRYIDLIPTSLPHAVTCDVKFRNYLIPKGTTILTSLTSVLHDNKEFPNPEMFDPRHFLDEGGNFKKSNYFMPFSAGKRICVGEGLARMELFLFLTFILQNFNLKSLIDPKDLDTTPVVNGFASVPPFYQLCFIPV
Sequence of Mitogen-activated protein kinase 14 (Q16539 whole entry): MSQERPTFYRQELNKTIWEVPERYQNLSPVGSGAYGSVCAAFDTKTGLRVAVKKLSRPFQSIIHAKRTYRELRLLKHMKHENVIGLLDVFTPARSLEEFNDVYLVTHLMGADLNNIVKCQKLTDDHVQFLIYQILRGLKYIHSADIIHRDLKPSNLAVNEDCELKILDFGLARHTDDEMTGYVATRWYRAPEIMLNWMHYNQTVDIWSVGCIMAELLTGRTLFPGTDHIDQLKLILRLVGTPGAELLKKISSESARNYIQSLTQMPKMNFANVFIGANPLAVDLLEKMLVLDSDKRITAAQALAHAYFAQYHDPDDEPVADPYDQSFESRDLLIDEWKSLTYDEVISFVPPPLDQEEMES
Sequence of CYP2C9 (P11712 whole entry, canonical isoform): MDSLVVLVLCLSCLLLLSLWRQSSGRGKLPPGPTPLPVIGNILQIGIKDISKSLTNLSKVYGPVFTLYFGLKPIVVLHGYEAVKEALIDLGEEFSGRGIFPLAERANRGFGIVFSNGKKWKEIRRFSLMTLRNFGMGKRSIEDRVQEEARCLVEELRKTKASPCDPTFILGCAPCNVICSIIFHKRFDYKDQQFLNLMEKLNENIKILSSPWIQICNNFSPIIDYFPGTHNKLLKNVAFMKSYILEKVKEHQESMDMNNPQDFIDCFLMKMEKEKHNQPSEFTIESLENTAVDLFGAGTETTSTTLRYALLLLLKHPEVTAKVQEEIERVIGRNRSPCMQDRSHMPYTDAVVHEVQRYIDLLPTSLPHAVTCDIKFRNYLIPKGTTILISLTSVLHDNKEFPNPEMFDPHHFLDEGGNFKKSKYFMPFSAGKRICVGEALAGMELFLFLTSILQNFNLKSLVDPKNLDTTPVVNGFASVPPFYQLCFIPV

A word on the IC50: it is the concentration that gives 50% inhibition. The low end stands for greater potency in that assay, the high end for weaker potency in that assay. As to `C#CCOCCn1c(SC)nc(-c2ccc(F)cc2)c1-c1ccnc(NC(C)=O)c1`, the half-inhibitory concentration (IC50) with Blood [1] was determined as 40 µM; with Blood [2] it was 13.9 µM; in data set [3], 0.666 µM.

Usually inhibition stands for how much of the control response was suppressed. Turning to `CSc1nc(-c2ccc(F)cc2)c(-c2ccnc(NC(C)=O)c2)n1CCN1CCCCC1`, the IC50 in the data set with Blood [1] is more than 10 µM; in the data set with Blood [2], more than 10 µM; in data set [3], 1.34 µM. Besides, the inhibition at 10 µM against CYP2C9 was found to be 5%; against CYP1A2, 12%; at CYP2C19, 41%; on CYP3A4 it was 97%; on CYP2D6, 77.5%.

In data set [3], `COCCCn1c(SCCC(=O)N2CCOCC2)nc(-c2ccc(F)cc2)c1-c1ccnc(NC(C)=O)c1` displayed a concentration for half-maximal inhibition (IC50) of more than 10 µM.

In the case of `COCCn1c(SCCC(=O)N2CCOCC2)nc(-c2ccc(F)cc2)c1-c1ccnc(NC(C)=O)c1`, the IC50 in data set [3] turned out to be 0.46 µM. This counts as sub-micromolar.

In data set [3], `CSCCn1c(SCc2ccc([S+](C)[O-])cc2)nc(-c2ccc(F)cc2)c1-c1ccnc(NC(C)=O)c1` (stereo not given) showed a half-inhibitory concentration (IC50) of 2.38 µM.

On to `CSc1nc(-c2ccc(F)cc2)c(-c2ccnc(NC(C)=O)c2)n1CCNC(C)=O`, for which it took 7.29 µM to reach half-maximal inhibition in data set [3] (IC50).

In turn, `COCCCn1c(SCc2ccc([S+](C)[O-])cc2)nc(-c2ccc(F)cc2)c1-c1ccnc(NC(C)=O)c1` (stereo not given) yielded a concentration for half-maximal inhibition (IC50) in data set [3] of 1.31 µM.

`C=CCOCCn1c(SCc2ccc([S+](C)[O-])cc2)nc(-c2ccc(F)cc2)c1-c1ccnc(NC(C)=O)c1` (stereo not given) came in with an IC50 in data set [3] of more than 10 µM.

Consider `COCCCn1c(SC)nc(-c2ccc(F)cc2)c1-c1ccnc(NC(C)=O)c1`, for which the IC50 in the data set on Blood [1] was 17.8 µM; with Blood [2] it was 18.2 µM; in data set [3] it was 0.205 µM.

On to `C=CCOCCn1c(SC)nc(-c2ccc(F)cc2)c1-c1ccnc(NC(C)=O)c1`, for which the IC50 is more than 100 µM with Blood [1], 48.5 µM in the data set on Blood [2] and 1.85 µM in data set [3].

As for `CCOC(=O)N1CCC(n2c(SC)nc(-c3ccc(F)cc3)c2-c2ccnc(NC(C)=O)c2)CC1`, in data set [3], the IC50 is more than 10 µM.

As for `CC(=O)NCCn1c(SCc2ccc([S+](C)[O-])cc2)nc(-c2ccc(F)cc2)c1-c1ccnc(NC(C)=O)c1` (stereo not given), in data set [3], the IC50 is more than 10 µM.

In turn, `C#CCOCCn1c(SCc2ccc([S+](C)[O-])cc2)nc(-c2ccc(F)cc2)c1-c1ccnc(NC(C)=O)c1` (stereo not given) yielded an IC50 in data set [3] of 4.97 µM.

`CSc1nc(-c2ccc(F)cc2)c(-c2ccnc(NC(C)=O)c2)n1CC(C)O` (stereo not given) yielded an IC50 in data set [3] of 8.69 µM.

`CC(=O)Nc1cc(-c2c(-c3ccc(F)cc3)nc(SCc3ccc([S+](C)[O-])cc3)n2CCN2CCCCC2)ccn1` (stereo not given) had an IC50 in data set [3] of 4.43 µM.

`CSc1nc(-c2ccc(F)cc2)c(-c2ccnc(NC(C)=O)c2)n1CC1COC(C)(C)O1` (stereo not given) came in with an IC50 in data set [3] of 3.73 µM.

Regarding `CC(=O)Nc1cc(-c2c(-c3ccc(F)cc3)nc(SCCC(=O)N3CCOCC3)n2CCO)ccn1`, in data set [3], the IC50 came out at 2.51 µM.

In the case of `CSc1nc(-c2ccc(F)cc2)c(-c2ccnc(NC(C)=O)c2)n1CCO`, the half-inhibitory concentration (IC50) was found to be 35.8 µM with Blood [1], 33.2 µM in the data set on Blood [2] and 0.398 µM in data set [3].

`CSc1nc(-c2ccc(F)cc2)c(-c2ccnc(NC(C)=O)c2)n1CCN(C)C` gave an IC50 in data set [3] of 2.41 µM.

In turn, `CC(=O)Nc1cc(-c2c(-c3ccc(F)cc3)nc(SCc3ccc([S+](C)[O-])cc3)n2CCO)ccn1` (stereo not given) returned an IC50 in data set [3] of 2.24 µM.

The compound `CC(=O)Nc1cc(-c2c(-c3ccc(F)cc3)nc(SCCC(=O)N3CCOCC3)n2CCCO)ccn1` had an IC50 in data set [3] of 9.5 µM.

For the compound `CC(=O)Nc1cc(-c2c(-c3ccc(F)cc3)nc(SCc3ccc([S+](C)[O-])cc3)n2CC(C)O)ccn1` (stereo not given), the IC50 in data set [3] was more than 10 µM.

Turning to `CSc1nc(-c2ccc(F)cc2)c(-c2ccnc(NC(C)=O)c2)n1CCCO`, the IC50 with Blood [1] turned out to be 20.5 µM; with Blood [2], 13.8 µM; in data set [3], 0.813 µM.

Turning to `COC(Cn1c(SC)nc(-c2ccc(F)cc2)c1-c1ccnc(NC(C)=O)c1)OC`, in data set [3], the IC50 worked out at 4.1 µM. This counts as single-digit micromolar.

For `COCCn1c(SCc2ccc([S+](C)[O-])cc2)nc(-c2ccc(F)cc2)c1-c1ccnc(NC(C)=O)c1` (stereo not given), it took 0.15 µM to reach half-maximal inhibition in data set [3] (IC50).

`CSc1nc(-c2ccc(F)cc2)c(-c2ccnc(NC(C)=O)c2)n1CCCN1CCOCC1`: in data set [3], the IC50 was determined as 6.28 µM.

As to `CSCCn1c(SC)nc(-c2ccc(F)cc2)c1-c1ccnc(NC(C)=O)c1`, the IC50 was 44.2 µM in the data set with Blood [1], 36.4 µM in the data set with Blood [2] and 0.431 µM in data set [3].

`CC(=O)Nc1cc(-c2c(-c3ccc(F)cc3)nc(SCc3ccc([S+](C)[O-])cc3)n2C)ccn1` (stereo not given) gave an IC50 in data set [3] of 5.85 µM.

Compound `CC(=O)Nc1cc(-c2c(-c3ccc(F)cc3)nc(SCc3ccc([S+](C)[O-])cc3)n2C2CC(C)(C)NC(C)(C)C2)ccn1` (stereo not given) yielded an IC50 in data set [3] of more than 10 µM.

`CSc1nc(-c2ccc(F)cc2)c(-c2ccnc(NC(C)=O)c2)n1CCN1CCOCC1`: the results for the IC50 (with Blood [1]; in the data set on Blood [2]; in data set [3]) were more than 10 µM, more than 10 µM and 2.03 µM, respectively.

On to `CC(=O)Nc1cc(-c2c(-c3ccc(F)cc3)nc(SCc3ccc([S+](C)[O-])cc3)n2CCOCCO)ccn1` (stereo not given), for which the half-inhibitory concentration (IC50) in data set [3] was more than 10 µM.

For `CC(=O)Nc1cc(-c2c(-c3ccc(F)cc3)nc(SCCCC(=O)N3CCOCC3)n2CCO)ccn1`, the IC50 in data set [3] amounted to 2 µM.

Consider `COCCn1c(SC)nc(-c2ccc(F)cc2)c1-c1ccnc(NC(C)=O)c1`, for which the results for the IC50 (with Blood [1]; in the data set on Blood [2]; in data set [3]) were 32.8 µM, 30.5 µM and 0.218 µM, respectively. The inhibition at 10 µM against CYP2C9 came out at 23.5%; against CYP1A2, 0%; on CYP2C19, 70.5%; against CYP3A4 it was 62%; against CYP2D6 it was 3.5%.

In the case of `CSc1nc(-c2ccc(F)cc2)c(-c2ccnc(NC(C)=O)c2)n1CCOCCO`, the IC50 with Blood [1] is more than 100 µM; with Blood [2], more than 100 µM; in data set [3], 8.48 µM. Moreover, the inhibition at 10 µM at CYP2C9 was determined as 18.5%; at CYP1A2, 0%; against CYP2C19, 19%; against CYP3A4 it was 38%; against CYP2D6, 0%.

Compound `CC(=O)Nc1cc(-c2c(-c3ccc(F)cc3)nc(SCc3ccc([S+](C)[O-])cc3)n2CCCN2CCOCC2)ccn1` (stereo not given) showed an IC50 in data set [3] of more than 10 µM.
